In ChEMBL document CHEMBL4321820, “Identification and Optimization of Mechanism-Based Fluoroallylamine Inhibitors of Lysyl Oxidase-like 2/3” (J Med Chem, 2019):
Active and inactive are the calls of the source. The calls are words filed in the database; no cut-off is given here.

Tests used:
[1] = Time during which plasma concentration exceed invitro IC50 for recombinant human LOXL2 in BALB/c mouse administered with (Z)-Ethyl1-(4-Amino-2-fluorobut-2-en-1-yl)-3-(3-(N,N-dimethylsulfamoyl)phenyl)-2-methyl-1H-indole-5-carboxylate Hydrochloride at 20 mg/kg, po administered via gavage by HPLC-MS/MS analysis; assay type: ADME, organism-based; conditions: in vivo
[2] = test system: Mus musculus; experiment: Effect on plasma AST level in CCl4-induced BALB/c mouse model of liver fibrosis at 50 mg/kg, po administered for 6 weeks; assay type: ADME, organism-based; conditions: in vivo, 1008 h
Procedure, shortened: (§1)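 CCl4 liver fibrosis in female BALB/c mice: CCl4 i.p. (1 mL/kg 25% in olive oil) twice weekly for 6 weeks, sacrifice 48 h after final injection. Oral once-daily dosing weeks 1-6 or weeks 4-6; imatinib 50 mg/kg daily weeks 1-6. ALT and AST measured in plasma.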

[3] = test system: Mus musculus; experiment: Effect on plasma ALT level in CCl4-induced BALB/c mouse model of liver fibrosis at 50 mg/kg, po administered for 6 weeks; assay type: ADME, organism-based; conditions: in vivo, 1008 h; procedure, shortened: as §1
[4] = test system: Mus musculus; experiment: Antifibrotic activity in CCl4-induced BALB/c mouse model of liver fibrosis assessed as reduction in liver fibrosis area at 50 mg/kg, po administered for 6 weeks by alpha-SMA staining based microscopy; assay type: functional, organism-based
Procedure, shortened: (§2)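 Female BALB/c mice given CCl4 i.p. (1 mL/kg of 25% CCl4 in olive oil) twice weekly for 6 weeks; sacrificed 48 h after last dose. Test articles oral, once daily: prophylactic weeks 1-6 or therapeutic weeks 4-6; imatinib control 50 mg/kg daily weeks 1-6. One formalin-fixed liver lobe stained for Picro Sirius Red and α-SMA; fibrotic area as % of total liver area; mean ± SEM, one-way ANOVA with Dunnett's test.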

[5] = test system: Mus musculus; experiment: Antifibrotic activity in CCl4-induced BALB/c mouse model of liver fibrosis assessed as liver fibrosis area at 50 mg/kg, po administered for 6 weeks by picro-sirius red staining based microscopy; assay type: functional, organism-based; procedure, shortened: as §2
[6] = test system: Mus musculus; experiment: Antifibrotic activity in bleomycin-induced C57BL/6 mouse model of lung fibrosis assessed as reduction in Ashcroft score at 50 mg/kg, ip administered on day 7 to 27 and measured on day 28 by H and E staining based microscopy; assay type: functional; conditions: C57BL/6, ip
Procedure, shortened: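 Female C57BL/6 mice, 6-8 weeks old, under isoflurane received intranasal bleomycin sulphate 0.05 U/mouse in PBS; controls got PBS. Once-daily i.p. treatment days 7-27, n=12/group; imatinib 50 mg/kg i.p. as comparator. Sacrifice at day 28; lung fibrosis scored by Ashcroft score.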

Row | T>IC50 [1] | Compound | Activity [2] | Activity [3] | inhibition [4] | inhibition [5] | inhibition in vivo at 50 mg/kg [6]
1 | > 6 h | Cc1c(-c2cccc(S(=O)(=O)N(C)C)c2)c2cc(C(=O)O)ccc2n1C/C(F)=C/CN | – | – | – | – | –
2 | – | Cc1ccc(NC(=O)c2ccc(CN3CCN(C)CC3)cc2)cc1Nc1nccc(-c2cccnc2)n1 [IMATINIB] | Non-Toxic | Non-Toxic | Active | inactive | 50 to 70%
